In ChEMBL document CHEMBL3739286, “Betulinic acid derived hydroxamates and betulin derived carbamates are interesting scaffolds for the synthesis of novel cytotoxic compounds” (Eur J Med Chem, 2015):

Tests used:
[1] = tested on: MCF7; test: Cytotoxicity against human MCF7 cells after 96 hrs by SRB assay; type: functional, cell-based; details: Homo sapiens, MCF7, 96 h; read-out: EC50
In short: (§1)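 Photometric sulforhodamine B read-out of antiproliferative effect after 96 h of continuous treatment; EC₅₀ values in µM, averaged from three independent experiments each run in triplicate; the assay cut-off is EC₅₀ > 30 µM. Human tumour lines are tested alongside nonmalignant mouse NIH 3T3 fibroblasts.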

[2] = tested on: HT-29; test: Cytotoxicity against human HT-29 cells after 96 hrs by SRB assay; type: functional, cell-based; details: HT-29, 96 h; in short: as §1
[3] = tested on: A2780; test: Cytotoxicity against human A2780 cells after 96 hrs by SRB assay; type: functional, cell-based; details: Homo sapiens, A2780, 96 h; read-out: EC50; in short: as §1
[4] = Cytotoxicity against human 518A2 cells after 96 hrs by SRB assay; type: functional, cell-based; details: Homo sapiens, 518A2, 96 h; read-out: EC50; in short: as §1
[5] = Cytotoxicity against mouse NIH/3T3 cells after 96 hrs by SRB assay; type: cell-based, NIH3T3; details: Mus musculus, NIH3T3, 96 h; read-out: EC50; in short: as §1
[6] = tested on: A549; test: Cytotoxicity against human A549 cells after 96 hrs by SRB assay; type: functional, cell-based; details: Homo sapiens, A549, 96 h; read-out: EC50; in short: as §1
[7] = tested on: HeLa; test: Cytotoxicity against human HeLa cells after 96 hrs by SRB assay; type: functional, cell-based; in short: as §1

Row | Structure (SMILES) | EC50 [1] | EC50 [2] | EC50 [3] | EC50 [4] | EC50 [5] | EC50 [6] | EC50 [7]
1 | C=C(C)[C@@H]1CC[C@]2(C(N)=O)CC[C@]3(C)[C@H](CC[C@@H]4[C@@]5(C)CCC(=O)C(C)(C)[C@@H]5CC[C@]43C)[C@@H]12 | 10.3 µM | 17.9 µM | 15.6 µM | 21.5 µM | 17.7 µM | 14.7 µM | 22.9 µM
2 | C=C(C)[C@@H]1CC[C@]2(C(N)=O)CC[C@]3(C)[C@H](CC[C@@H]4[C@@]5(C)CC[C@H](OC(C)=O)C(C)(C)[C@@H]5CC[C@]43C)[C@@H]12 | 11.1 µM | 11.5 µM | 5.7 µM | 13.4 µM | 20 µM | 12.4 µM | 12 µM
3 | C=C(C)[C@@H]1CC[C@]2(COC(=O)NCCCC)CC[C@]3(C)[C@H](CC[C@@H]4[C@@]5(C)CC[C@H](OC(=O)NCCCC)C(C)(C)[C@@H]5CC[C@]43C)[C@@H]12 | > 30 µM | > 30 µM | > 30 µM | > 30 µM | > 30 µM | > 30 µM | > 30 µM
4 | C=C(C)[C@@H]1CC[C@]2(C(=O)NCc3ccccc3)CC[C@]3(C)[C@H](CC[C@@H]4[C@@]5(C)CC[C@H](OC(C)=O)C(C)(C)[C@@H]5CC[C@]43C)[C@@H]12 | > 30 µM | > 30 µM | 6.2 µM | 6.2 µM | > 30 µM | 10.3 µM | 16.9 µM
5 | C=C(C)[C@@H]1CC[C@]2(COC(=O)NCC)CC[C@]3(C)[C@H](CC[C@@H]4[C@@]5(C)CC[C@H](OC(C)=O)C(C)(C)[C@@H]5CC[C@]43C)[C@@H]12 | 20.4 µM | > 30 µM | 11.1 µM | 10.2 µM | > 30 µM | 14.1 µM | 17 µM
6 | C=C(C)[C@@H]1CC[C@]2(COC(=O)NCCC)CC[C@]3(C)[C@H](CC[C@@H]4[C@@]5(C)CC[C@H](OC(C)=O)C(C)(C)[C@@H]5CC[C@]43C)[C@@H]12 | > 30 µM | > 30 µM | > 30 µM | > 30 µM | > 30 µM | > 30 µM | > 30 µM
7 | C=C(C)[C@@H]1CC[C@]2(C(=O)NCc3ccccc3)CC[C@]3(C)[C@H](CC[C@@H]4[C@@]5(C)CCC(=O)C(C)(C)[C@@H]5CC[C@]43C)[C@@H]12 | > 30 µM | > 30 µM | 7.4 µM | > 30 µM | > 30 µM | > 30 µM | > 30 µM
8 | C=C(C)[C@@H]1CC[C@]2(COC(=O)NCCC)CC[C@]3(C)[C@H](CC[C@@H]4[C@@]5(C)CC[C@H](OC(=O)NCCC)C(C)(C)[C@@H]5CC[C@]43C)[C@@H]12 | > 30 µM | > 30 µM | 19.4 µM | > 30 µM | > 30 µM | > 30 µM | > 30 µM
9 | C=C(C)[C@@H]1CC[C@]2(COC(=O)NCCCCCC)CC[C@]3(C)[C@H](CC[C@@H]4[C@@]5(C)CC[C@H](OC(=O)NCCCCCC)C(C)(C)[C@@H]5CC[C@]43C)[C@@H]12 | > 30 µM | > 30 µM | > 30 µM | > 30 µM | > 30 µM | > 30 µM | > 30 µM
10 | C=C(C)[C@@H]1CC[C@]2(C(N)=O)CC[C@]3(C)[C@H](CC[C@@H]4[C@@]5(C)CC[C@H](O)C(C)(C)[C@@H]5CC[C@]43C)[C@@H]12 | 10.7 µM | 10.2 µM | 15.7 µM | 9.9 µM | 10.7 µM | 8.2 µM | 11.2 µM
11 | C=C(C)[C@@H]1CC[C@]2(COC(=O)NCC)CC[C@]3(C)[C@H](CC[C@@H]4[C@@]5(C)CC[C@H](OC(=O)NCC)C(C)(C)[C@@H]5CC[C@]43C)[C@@H]12 [BIS(ETHYLCARBAMATE)BETULIN] | 23.3 µM | 8.3 µM | 5.8 µM | 12.6 µM | > 30 µM | 10.7 µM | 17.8 µM
